Measured values: ChEMBL document CHEMBL1921716, “Discovery of N-[2-hydroxy-6-(4-methoxybenzamido)phenyl]-4- (4-methyl-1,4-diazepan-1-yl)benzamide (darexaban, YM150) as a potent and orally available factor Xa inhibitor” (J Med Chem, 2011)

Tests used:
Coagulation factor X [1] = molecular target: T1, Coagulation factor X (Homo sapiens, UniProt P00742); test: Inhibition of human factor 10A using chromogenic substrate S2222 by absorbance measurement at 405 nm
Plasma [2] = test: Anticoagulant activity in mouse plasma assessed as concentration required to double the clotting time by coagulometric analysis; format: functional
Summary of the method: (§1)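 Citrated blood was spun at 3000 rpm for 10 min to give platelet-poor plasma, stored at −40 °C. Prothrombin time was read on a coagulometer at 37 °C with thromboplastin and compared with a distilled-water control. CT2 (concentration doubling clotting time) was estimated from each concentration–response curve. Each measurement was done three times and reported as the mean.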

Mus musculus [3] = test: Anticoagulant activity in mouse assessed as prothrombin time at 100 mg/kg, po measured after 0.5 hrs by coagulometric analysis relative to control; format: functional, ICR
[4] = Effective permeability of the compound after 2 hrs by PAMPA at pH 6.5; format: ADME; conditions: read-out: Peff
Summary of the method: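 Compound from a 10 mM DMSO stock was diluted to a final concentration of about 50 μM in buffer containing 10% DMSO. Donor was pH 6.5 and acceptor pH 7.4, separated by a filter coated with 20% lecithin in dodecane. Plates were incubated 2 h at 25 °C in saturated humidity. Both compartments were quantified by UV at 270–400 nm against standards, with mass balance, to give Pe (n = 2).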

Mus musculus [5] = test: Anticoagulant activity in mouse assessed as prothrombin time at 100 mg/kg, po measured after 2 hrs by coagulometric analysis relative to control; format: functional, ICR
[6] = Intrinsic clearance in CD1 mouse liver microsomes assessed as compound remaining at 0.2 uM after 30 mins; format: ADME, Microsome
Coagulation factor X [7] = molecular target: T1, Coagulation factor X; test: Inhibition of human factor 10A using chromogenic substrate S2222 by dixon plot analysis
Summary of the method: (§2)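 Human enzymes were used at final concentrations of 4.2 mU/mL FXa, 0.20 U/mL thrombin, 1.0 U/mL trypsin and 1.7 mU/mL plasma kallikrein. Substrates were S-2222 (FXa, trypsin), S-2238 (thrombin) and S-2302 (kallikrein). Reactions were started by adding enzyme, and hydrolysis was followed at 405 nm at 37 °C. Mode of inhibition came from Lineweaver–Burk plots and Ki from Dixon plots at several substrate concentrations. Values are means of four determinations.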

Trypsin = Trypsin (Homo sapiens, UniProt P07477+P07478+P35030); test: Inhibition of human trypsin using chromogenic substrate S2222 by dixon plot analysis plot; format: protein assay
Summary of the method: as §2

Rattus norvegicus [8] = test: Tmax in F344/DuCrlCrlj rat at 100 mg/kg, po assessed as 3-[(4-methoxybenzoyl)amino]-2-{[4-(4-methyl-1,4-diazepan- 1-yl)benzoyl]amino}phenyl beta-D-glucopyranosiduronic acid level after 24 hrs by LC-MS/MS analysis; format: ADME, organism-based; set-up: dose 100 mg/kg, route oral; conditions: in vivo
Summary of the method: (§3)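 Male F344/DuCrlCrlj rats, 6 weeks old and nonfasted, received a single oral dose of 100 mg/kg as the monomaleate salt suspended in 0.5% methylcellulose, dose given as free form. Three rats per time point were bled at 0.5, 1, 2, 4, 8 and 24 h. Plasma was deproteinized with acetonitrile containing internal standards, and parent and glucuronide were measured by LC-MS/MS.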

Prothrombin = Prothrombin (Homo sapiens, UniProt P00734); test: Inhibition of human thrombin using chromogenic substrate S2238 by dixon plot analysis
Summary of the method: as §2

Plasma [9] = test: Anticoagulant activity in human plasma assessed as concentration required to double the clotting time by coagulometric analysis; format: functional
Summary of the method: as §1

Rattus norvegicus [10] = test: AUC (0 to 24 hrs) in F344/DuCrlCrlj rat at 100 mg/kg, po assessed as 3-[(4-methoxybenzoyl)amino]-2-{[4-(4-methyl-1,4-diazepan- 1-yl)benzoyl]amino}phenyl beta-D-glucopyranosiduronic acid level after 24 hrs by LC-MS/MS analysis; format: ADME, organism-based, Plasma; set-up: time < 24 hr, dose 100 mg/kg, route oral; conditions: in vivo
Summary of the method: as §3

Rattus norvegicus [11] = test: Cmax in F344/DuCrlCrlj rat at 100 mg/kg, po assessed as 3-[(4-methoxybenzoyl)amino]-2-{[4-(4-methyl-1,4-diazepan- 1-yl)benzoyl]amino}phenyl beta-D-glucopyranosiduronic acid level after 24 hrs by LC-MS/MS analysis; format: ADME, organism-based; set-up: dose 100 mg/kg, route oral; conditions: in vivo
Summary of the method: as §3

Plasma kallikrein = Plasma kallikrein (Homo sapiens, UniProt P03952); test: Inhibition of human plasma kallikrein using chromogenic substrate S2302 by dixon plot analysis
Summary of the method: as §2

[12] = Cmax in F344/DuCrlCrlj rat at 100 mg/kg, po; format: ADME, organism-based; set-up: dose 100 mg/kg, route oral; conditions: in vivo
Summary of the method: as §3

[13] = Tmax in F344/DuCrlCrlj rat at 100 mg/kg, po; format: ADME, organism-based; set-up: dose 100 mg/kg, route oral; conditions: in vivo
Summary of the method: as §3

[14] = AUC (0 to 24 hrs) in F344/DuCrlCrlj rat at 100 mg/kg, po; format: ADME, organism-based; set-up: time < 24 hr, dose 100 mg/kg, route oral; conditions: plasma
Summary of the method: as §3

T1 sequence (P00742 41-179 limits assumed): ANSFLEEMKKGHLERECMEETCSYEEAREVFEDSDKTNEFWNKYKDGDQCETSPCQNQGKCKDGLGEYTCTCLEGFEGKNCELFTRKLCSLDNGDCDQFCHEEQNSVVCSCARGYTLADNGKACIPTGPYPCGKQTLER
T1 sequence (P00742 235-488 limits assumed): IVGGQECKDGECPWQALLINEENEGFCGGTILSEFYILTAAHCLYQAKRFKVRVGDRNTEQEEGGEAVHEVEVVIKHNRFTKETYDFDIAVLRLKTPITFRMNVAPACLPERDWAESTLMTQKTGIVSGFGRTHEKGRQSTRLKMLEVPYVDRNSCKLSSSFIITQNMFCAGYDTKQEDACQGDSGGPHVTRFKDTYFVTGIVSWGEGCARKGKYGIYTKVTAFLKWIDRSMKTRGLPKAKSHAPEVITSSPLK
Plasma kallikrein, sequence (P03952 20-390 limits assumed): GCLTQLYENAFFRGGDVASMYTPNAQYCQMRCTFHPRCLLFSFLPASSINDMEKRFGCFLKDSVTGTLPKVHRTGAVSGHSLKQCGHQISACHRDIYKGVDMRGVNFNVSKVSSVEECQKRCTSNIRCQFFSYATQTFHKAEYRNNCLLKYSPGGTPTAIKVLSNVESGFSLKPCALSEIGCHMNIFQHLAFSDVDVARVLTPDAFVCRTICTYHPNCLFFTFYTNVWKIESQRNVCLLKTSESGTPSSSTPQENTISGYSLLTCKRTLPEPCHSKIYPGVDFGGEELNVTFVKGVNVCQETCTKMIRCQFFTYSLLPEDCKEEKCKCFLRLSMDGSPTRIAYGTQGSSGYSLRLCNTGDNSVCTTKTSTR
Plasma kallikrein, sequence (P03952 391-638 limits assumed): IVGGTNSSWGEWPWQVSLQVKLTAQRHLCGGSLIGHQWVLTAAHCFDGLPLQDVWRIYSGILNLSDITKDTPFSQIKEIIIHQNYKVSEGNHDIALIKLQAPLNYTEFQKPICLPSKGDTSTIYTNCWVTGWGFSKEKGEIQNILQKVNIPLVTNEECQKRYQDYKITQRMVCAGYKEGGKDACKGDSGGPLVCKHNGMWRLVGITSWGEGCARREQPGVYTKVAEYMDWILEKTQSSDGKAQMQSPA

Row | Structure (SMILES) | IC50 (Coagulation factor X [1]) [µM] | CD (Plasma [2]) [µM] | fold change (FC) (Mus musculus [3]) | fold change (FC) (Mus musculus [5]) | also measured
1 | COc1ccc(C(=O)Nc2ccccc2NC(=O)c2ccc(OC)cc2)cc1 | 4.22 | – | – | – | –
2 | COc1ccc(C(=O)Nc2ccc(OC)cc2NC(=O)c2ccc(OC)cc2)cc1 | 6.22 | – | – | – | –
3 | COc1ccc(C(=O)Nc2ccccc2NC(=O)c2ccc(N3CCCN(C)CC3)cc2)cc1 | 0.103 | 2.8 | 1.38 | 1.39 | Papp at 2 h [4]: 42 ×10⁻⁶ cm/s; CLint scaled at 0.2 µM [6]: 2050 mL/min/kg
4 | COc1ccc(C(=O)Nc2ccccc2C(=O)Nc2ccc(N3CCCN(C)CC3)cc2)cc1 | 0.539 | – | – | – | –
5 | COc1ccc(NC(=O)c2ccccc2NC(=O)c2ccc(N3CCCN(C)CC3)cc2)cc1 | 0.14 | 5.9 | 1.02 | 0.98 | –
6 | COc1ccc(C(=O)Nc2cccc(OC)c2NC(=O)c2ccc(N3CCCN(C)CC3)cc2)cc1 | 0.0626 | 3.7 | 1.5 | 1.32 | Papp at 2 h [4]: 47.5 ×10⁻⁶ cm/s; CLint scaled at 0.2 µM [6]: 2200 mL/min/kg
7 | COc1ccc(C(=O)Nc2ccc(OC)cc2NC(=O)c2ccc(N3CCCN(C)CC3)cc2)cc1 | 0.0734 | 7.5 | 1.35 | 1.38 | –
8 | COc1ccc(C(=O)Nc2cc(OC)ccc2NC(=O)c2ccc(N3CCCN(C)CC3)cc2)cc1 | 0.118 | 7.1 | 1.25 | 1.34 | –
9 | COc1ccc(C(=O)Nc2c(NC(=O)c3ccc(N4CCCN(C)CC4)cc3)cccc2OC)cc1 | 0.213 | 13 | – | – | –
10 | COc1ccc(C(=O)Nc2cccc(C(=O)O)c2NC(=O)c2ccc(N3CCCN(C)CC3)cc2)cc1 | 0.0992 | 9 | 1.05 | 1.08 | –
11 | COc1ccc(C(=O)Nc2ccc(C(=O)O)cc2NC(=O)c2ccc(N3CCCN(C)CC3)cc2)cc1 | 0.0311 | 1.7 | 1 | 1 | –
12 | COc1ccc(C(=O)Nc2ccc(O)cc2NC(=O)c2ccc(N3CCCN(C)CC3)cc2)cc1 | 0.0503 | 1.4 | 1.04 | 1 | Papp at 2 h [4]: < 0.3 ×10⁻⁶ cm/s; CLint scaled at 0.2 µM [6]: 1700 mL/min/kg
13 | COc1ccc(C(=O)Nc2cc(O)ccc2NC(=O)c2ccc(N3CCCN(C)CC3)cc2)cc1 | 0.157 | 4.7 | 1.02 | 1.01 | –
14 | COc1ccc(C(=O)Nc2cccc(F)c2NC(=O)c2ccc(N3CCCN(C)CC3)cc2)cc1 | 0.155 | 4.3 | 1.43 | 1.22 | –
15 | COc1ccc(C(=O)Nc2cccc(OCC(=O)O)c2NC(=O)c2ccc(N3CCCN(C)CC3)cc2)cc1 | 0.123 | 2.8 | 0.99 | 0.98 | –
16 | COc1ccc(C(=O)Nc2cccc(OCCO)c2NC(=O)c2ccc(N3CCCN(C)CC3)cc2)cc1 | 0.106 | 3 | 1.36 | 1.31 | –
17 | CSc1ccc(C(=O)Nc2cccc(O)c2NC(=O)c2ccc(N3CCCN(C)CC3)cc2)cc1 | 1.44 | – | – | – | –
18 | CN1CCCN(c2ccc(C(=O)Nc3c(O)cccc3NC(=O)c3ccc(O)cc3)cc2)CC1 | 6.14 | – | – | – | –
19 | CN1CCCN(c2ccc(C(=O)Nc3c(O)cccc3NC(=O)c3ccc(F)cc3)cc2)CC1 | 0.349 | – | – | – | –
20 | CN1CCCN(c2ccc(C(=O)Nc3c(O)cccc3NC(=O)c3ccc(Cl)cc3)cc2)CC1 | 0.0642 | 5.3 | 1.42 | 1.32 | –
21 | CN1CCCN(c2ccc(C(=O)Nc3c(O)cccc3NC(=O)c3ccc(Br)cc3)cc2)CC1 | 0.0598 | 6.7 | 1.41 | 1.62 | –
22 | COc1ccc(C(=O)Nc2cccc(O)c2NC(=O)c2ccc(N3CCCN(C)CC3)cc2)s1 | 0.0861 | 3.8 | 2.17 | 1.9 | –
23 | CN1CCCN(c2ccc(C(=O)Nc3c(O)cccc3NC(=O)c3ccc(Cl)s3)cc2)CC1 | 0.0413 | 5.8 | 1.48 | 1.27 | –
24 | CN1CCCN(c2ccc(C(=O)Nc3c(O)cccc3NC(=O)c3ccc(Br)s3)cc2)CC1 | 0.0414 | 7.1 | 1.53 | 1.22 | –
25 | COc1ccc(C(=O)Nc2cccc(O[C@@H]3O[C@H](C(=O)O)[C@@H](O)[C@H](O)[C@H]3O)c2NC(=O)c2ccc(N3CCCN(C)CC3)cc2)cc1 | 0.0286 | 2.5 | – | – | Ki (Coagulation factor X [7]): 0.02 µM; Papp at 2 h [4]: < 0.2 ×10⁻⁶ cm/s; Ki (Trypsin): > 100 µM; Tmax (Rattus norvegicus [8]): 0.5 h; Ki (Prothrombin): > 100 µM; CD (Plasma [9]): 0.95 µM; AUC (Rattus norvegicus [10]): 38539.2 ng·h/mL; Cmax (Rattus norvegicus [11]): 9439.5 ng/mL; CLint scaled at 0.2 µM [6]: 90.6 mL/min/kg; Ki (Plasma kallikrein): 17 µM
26 | COc1ccc(C(=O)Nc2cccc(O)c2NC(=O)c2ccc(N3CCCN(C)CC3)cc2)cc1.O=C(O)/C=C\C(=O)O | – | – | – | – | Cmax [12]: 175 ng/mL; Tmax [13]: 2 h; AUC(0-t) at 24 h [14]: 1290 ng·h/mL
27 | COc1ccc(C(=O)Nc2cccc(O)c2NC(=O)c2ccc(N3CCCN(C)CC3)cc2)cc1 [DAREXABAN] | 0.0546 | 4.1 | 3.49 | 2.09 | Ki (Coagulation factor X [7]): 0.031 µM; Papp at 2 h [4]: 30 ×10⁻⁶ cm/s; Ki (Trypsin): > 100 µM; Ki (Prothrombin): > 100 µM; CD (Plasma [9]): 1.2 µM; CLint scaled at 0.2 µM [6]: 1910 mL/min/kg; Ki (Plasma kallikrein): 11 µM
